# Experimental data from ChEMBL document CHEMBL2086296, “Synthesis of novel quinoline-2-one based chalcones of potential anti-tumor activity” (Eur J Med Chem, 2012).
# How the values were obtained:
# MOLT-4 = assay: Cytotoxicity against human MOLT4 cells after 24 hrs by SRB assay; assay type: functional; details: MOLT-4, 24 h
# How it was run: (§1)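 NCI 60-line screen. Cells in RPMI 1640 with 5% FBS and 2 mM L-glutamine, seeded at 5,000–40,000 cells/well by doubling time, then incubated 24 h at 37 °C, 5% CO2 before dosing. Time-zero plates fixed with TCA at drug addition. DMSO stocks diluted in medium with gentamicin to five concentrations, […]. Protein read by SRB staining. GI50, TGI and LC50 derived relative to control and time-zero.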
# EKVX [1] = assay: (§2) Cytotoxicity against human EKVX cells after 24 hrs by SRB assay; assay type: functional; how it was run: as §1
# HOP-92 = assay: Cytotoxicity against human HOP92 cells after 24 hrs by SRB assay; assay type: functional; details: HOP-92, 24 h; how it was run: as §1
# HCT-116 [2] = assay: (§3) Cytotoxicity against human HCT116 cells after 24 hrs by SRB assay; assay type: functional; details: HCT-116, 24 h; how it was run: as §1
# SW-620 = assay: Cytotoxicity against human SW620 cells after 24 hrs by SRB assay; assay type: functional; details: SW-620, 24 h
# How it was run: (§4)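 NCI 60-cell screen. Cells are grown in RPMI 1640 with 5% FBS and 2 mM L-glutamine and seeded at 5,000–40,000 cells/well according to doubling time. They are preincubated 24 h at 37 °C in 5% CO2, and Tz plates are TCA-fixed at drug addition. Drug stock is in DMSO, diluted in medium with gentamicin, and tested at five concentrations (100, 10, 1.0, 0.1, […]). Protein is read by SRB staining. GI50, TGI and LC50 are derived relative to time-zero and control wells.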
# SF-268 = assay: Cytotoxicity against human SF268 cells after 24 hrs by SRB assay; assay type: functional; details: SF-268, 24 h; how it was run: as §1
# LOX IMVI [3] = assay: (§5) Cytotoxicity against human LOXIMVI cells after 24 hrs by SRB assay; assay type: functional; how it was run: as §1
# SK-MEL-5 = assay: Cytotoxicity against human SK-MEL-5 cells after 24 hrs by SRB assay; assay type: functional; details: SK-MEL-5, 24 h; how it was run: as §1
# UACC-257 [4] = assay: (§6) Cytotoxicity against human UACC257 cells after 24 hrs by SRB assay; assay type: functional; details: UACC-257, 24 h; how it was run: as §4
# UACC-62 [5] = assay: (§7) Cytotoxicity against human UACC62 cells after 24 hrs by SRB assay; assay type: functional; details: UACC-62, 24 h; how it was run: as §4
# M14 = assay: Cytotoxicity against human M14 cells after 24 hrs by SRB assay; assay type: functional; details: M14, 24 h; how it was run: as §1
# OVCAR-3 = assay: Cytotoxicity against human OVCAR3 cells after 24 hrs by SRB assay; assay type: functional; details: OVCAR-3, 24 h; how it was run: as §1
# NCI/ADR-RES = assay: Cytotoxicity against human NCI/ADR-RES cells after 24 hrs by SRB assay; assay type: functional; how it was run: as §1
# SK-OV-3 = assay: Cytotoxicity against human SKOV3 cells after 24 hrs by SRB assay; assay type: functional; details: SK-OV-3, 24 h; how it was run: as §1
# ACHN = assay: Cytotoxicity against human ACHN cells after 24 hrs by SRB assay; assay type: functional; how it was run: as §1
# RXF 393 = assay: Cytotoxicity against human RXF393 cells after 24 hrs by SRB assay; assay type: functional; details: RXF 393, 24 h; how it was run: as §1
# SN12C = assay: Cytotoxicity against human SN12C cells after 24 hrs by SRB assay; assay type: functional; how it was run: as §1
# [6] = Cytotoxicity against human Hs 578T cells after 24 hrs by SRB assay; assay type: functional; how it was run: as §1
# SR = assay: Cytotoxicity against human SR cells after 24 hrs by SRB assay; assay type: cell-based
# How it was run: (§8)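 NCI 60-cell-line screen: cells grown in RPMI 1640 with 5% FBS and 2 mM L-glutamine, seeded at 5,000–40,000 cells/well by doubling time, and preincubated 24 h at 37 °C in 5% CO2. Time-zero plates were TCA-fixed. DMSO stocks were diluted in medium with gentamicin to five concentrations (100, 10, 1.0, 0.1, […]). Protein was read by SRB, and GI50, TGI and LC50 were derived against time-zero.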
# HL-60 = assay: Cytotoxicity against human HL60 cells after 24 hrs by SRB assay; assay type: cell-based; details: hl-60, 24 h
# How it was run: (§9)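 NCI 60-cell screen. Cells grown in RPMI 1640 with 5% FBS and 2 mM L-glutamine, seeded at 5,000–40,000 cells/well, preincubated 24 h at 37 °C in 5% CO2. Drug stock in DMSO, diluted in medium with gentamicin; five final concentrations, 100, 10, 1.0, 0.1 and […]. Time-zero plates were TCA-fixed. Protein read by SRB staining; GI50, TGI and LC50 taken relative to time-zero.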
# EKVX [7] = assay: as §2; assay type: cell-based; how it was run: as §9
# HOP-62 = assay: Cytotoxicity against human HOP62 cells after 24 hrs by SRB assay; assay type: cell-based; details: hop-62, 24 h; how it was run: as §9
# NCI-H23 = assay: Cytotoxicity against human NCI-H23 cells after 24 hrs by SRB assay; assay type: cell-based; details: nci-h23, 24 h; how it was run: as §9
# NCI-H522 = assay: Cytotoxicity against human NCI-H522 cells after 24 hrs by SRB assay; assay type: cell-based; details: nci-h522, 24 h; how it was run: as §9
# HCT-116 [8] = assay: as §3; assay type: cell-based; details: hct-116, 24 h; how it was run: as §9
# HT-29 = assay: Cytotoxicity against human HT-29 cells after 24 hrs by SRB assay; assay type: cell-based; details: ht-29, 24 h; how it was run: as §9
# HCC 2998 = assay: Cytotoxicity against human HCC2998 cells after 24 hrs by SRB assay; assay type: cell-based; details: hcc 2998, 24 h; how it was run: as §9
# SF-539 = assay: Cytotoxicity against human SF539 cells after 24 hrs by SRB assay; assay type: cell-based; details: sf-539, 24 h; how it was run: as §9
# SNB-75 = assay: Cytotoxicity against human SNB75 cells after 24 hrs by SRB assay; assay type: cell-based; details: snb-75, 24 h; how it was run: as §8
# LOX IMVI [9] = assay: as §5; assay type: cell-based; how it was run: as §9
# RPMI-8226 = assay: Cytotoxicity against human RPMI8226 cells after 24 hrs by SRB assay; assay type: functional; details: RPMI-8226, 24 h; how it was run: as §1
# CCRF-CEM = assay: Cytotoxicity against human CCRF-CEM cells after 24 hrs by SRB assay; assay type: functional; how it was run: as §1
# UACC-257 [10] = assay: as §6; assay type: cell-based; details: uacc-257, 24 h; how it was run: as §8
# UACC-62 [11] = assay: as §7; assay type: cell-based; details: uacc-62, 24 h; how it was run: as §8
# CAKI-1 = assay: Cytotoxicity against human CAKI-1 cells after 24 hrs by SRB assay; assay type: cell-based; details: caki-1, 24 h; how it was run: as §9
# MCF7 = assay: Cytotoxicity against human MCF7 cells after 24 hrs by SRB assay; assay type: cell-based; details: mcf7, 24 h; how it was run: as §9
# MDA-MB-468 = assay: Cytotoxicity against human MDA-MB-468 cells after 24 hrs by SRB assay; assay type: cell-based; details: mda-mb-468, 24 h; how it was run: as §9
structure (smiles),measurement,setting,value
COc1ccc(C(=O)/C=C/c2cc3ccccc3[nH]c2=O)cc1,GI50,MOLT-4,3390 nM
same,TGI,MOLT-4,> 100 µM
same,GI50,EKVX [1],4.4 µM
same,TGI,EKVX [1],83.8 µM
same,GI50,HOP-92,2970 nM
same,TGI,HOP-92,8.76 µM
same,GI50,HCT-116 [2],2310 nM
same,TGI,HCT-116 [2],5700 nM
same,GI50,SW-620,3410 nM
same,TGI,SW-620,8.89 µM
same,GI50,SF-268,2.85 µM
same,TGI,SF-268,9.77 µM
same,GI50,LOX IMVI [3],1850 nM
same,TGI,LOX IMVI [3],5540 nM
same,GI50,SK-MEL-5,5.73 µM
same,TGI,SK-MEL-5,18.1 µM
same,GI50,UACC-257 [4],4.9 µM
same,TGI,UACC-257 [4],18 µM
same,GI50,UACC-62 [5],4.38 µM
same,TGI,UACC-62 [5],19.3 µM
same,GI50,M14,4060 nM
same,TGI,M14,22.5 µM
same,GI50,OVCAR-3,2.49 µM
same,TGI,OVCAR-3,6.72 µM
same,GI50,NCI/ADR-RES,2630 nM
same,TGI,NCI/ADR-RES,8.44 µM
same,GI50,SK-OV-3,4.44 µM
same,TGI,SK-OV-3,> 100 µM
same,GI50,ACHN,3.93 µM
same,TGI,ACHN,16.7 µM
same,GI50,RXF 393,3410 nM
same,TGI,RXF 393,8.53 µM
same,GI50,SN12C,3170 nM
same,TGI,SN12C,> 100 µM
same,GI50,[6],3.3 µM
same,TGI,[6],> 100 µM
same,LC50,SR,> 100 µM
same,LC50,HL-60,> 100 µM
same,LC50,EKVX [7],> 100 µM
same,LC50,HOP-62,59 µM
same,LC50,NCI-H23,> 100 µM
same,LC50,NCI-H522,> 100 µM
same,LC50,HCT-116 [8],31.6 µM
same,LC50,HT-29,> 100 µM
same,LC50,HCC 2998,29 µM
same,LC50,SF-539,45.5 µM
same,LC50,SNB-75,47.2 µM
same,LC50,LOX IMVI [9],33.3 µM
same,GI50,RPMI-8226,2790 nM
same,TGI,RPMI-8226,> 100 µM
same,GI50,CCRF-CEM,4040 nM
same,TGI,CCRF-CEM,> 100 µM
same,LC50,UACC-257 [10],65.5 µM
same,LC50,UACC-62 [11],60.2 µM
same,LC50,CAKI-1,6.9 µM
same,LC50,MCF7,> 100 µM
same,LC50,MDA-MB-468,39.8 µM
O=C(/C=C/c1cc2ccccc2[nH]c1=O)/C=C/c1cc2ccccc2[nH]c1=O,GI50,MOLT-4,2270 nM
same,TGI,MOLT-4,> 100 µM
same,GI50,EKVX [1],2.61 µM
same,TGI,EKVX [1],> 100 µM
same,GI50,HOP-92,> 100000 nM
same,TGI,HOP-92,> 100 µM
same,GI50,HCT-116 [2],131 nM
same,TGI,HCT-116 [2],299 nM
same,GI50,SW-620,1000 nM
same,TGI,SW-620,3.92 µM
same,GI50,SF-268,3.75 µM
same,TGI,SF-268,> 100 µM
same,GI50,LOX IMVI [3],134 nM
same,TGI,LOX IMVI [3],352 nM
same,GI50,SK-MEL-5,5.63 µM
same,TGI,SK-MEL-5,> 100 µM
same,GI50,UACC-257 [4],1.98 µM
same,TGI,UACC-257 [4],4.79 µM
same,GI50,UACC-62 [5],4.61 µM
same,TGI,UACC-62 [5],> 100 µM
same,GI50,M14,393 nM
same,GI50,OVCAR-3,4.2 µM
same,TGI,OVCAR-3,> 100 µM
same,GI50,NCI/ADR-RES,> 100000 nM
same,TGI,NCI/ADR-RES,> 100 µM
same,GI50,SK-OV-3,18.1 µM
same,TGI,SK-OV-3,> 100 µM
same,GI50,ACHN,2.49 µM
same,TGI,ACHN,> 100 µM
same,GI50,RXF 393,1790 nM
same,TGI,RXF 393,3.73 µM
same,GI50,SN12C,2660 nM
same,TGI,SN12C,> 100 µM
same,LC50,SR,> 100 µM
same,LC50,HL-60,> 100 µM
same,LC50,EKVX [7],> 100 µM
same,LC50,HOP-62,> 100 µM
same,LC50,NCI-H23,> 100 µM
same,LC50,NCI-H522,> 100 µM
same,LC50,HCT-116 [8],> 100 µM
same,LC50,HCC 2998,5.25 µM
same,LC50,SF-539,> 100 µM
same,GI50,RPMI-8226,341 nM
same,TGI,RPMI-8226,> 100 µM
same,GI50,CCRF-CEM,697 nM
same,TGI,CCRF-CEM,> 100 µM
same,LC50,UACC-257 [10],> 100 µM
same,LC50,UACC-62 [11],> 100 µM
same,LC50,CAKI-1,> 100 µM
same,LC50,MCF7,> 100 µM
same,LC50,MDA-MB-468,> 100 µM
